An excerpt weighted towards active compounds, which were near 4.6% of everything screened.
GPR7 antagonist = antagonists of human GPR7 (neuropeptides B/W receptor 1); P48145; GPR7-expressing cells, fluorescence antagonist assay; inhibition, % at 4.4 µM; actives 1.1% (n = 290,000); AID 1861; in the data active means inhibition above about 16%, passing the limit was not always enough;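 further: cells stimulated with the agonist NPW; 0% = agonist with vehicle and 100% = vehicle without agonist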
Target sequence (P48145 whole entry, looked up): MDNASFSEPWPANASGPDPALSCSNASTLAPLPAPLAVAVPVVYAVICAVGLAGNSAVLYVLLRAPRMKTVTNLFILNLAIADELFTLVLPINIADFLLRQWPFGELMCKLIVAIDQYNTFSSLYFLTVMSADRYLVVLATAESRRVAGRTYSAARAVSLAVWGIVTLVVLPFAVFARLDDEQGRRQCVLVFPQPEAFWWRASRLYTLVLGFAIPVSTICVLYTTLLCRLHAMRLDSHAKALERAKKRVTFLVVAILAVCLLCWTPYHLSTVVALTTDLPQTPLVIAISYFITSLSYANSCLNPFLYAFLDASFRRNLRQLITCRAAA
TAAR1 ag = human TAAR1 agonism; CHO RD-HGA16 TAAR1, Fluo-8 calcium fluorescence; vehicle wells 0%, saturating PEA agonist 100%; activation, % at 3 µM; actives 0.99% (n = 360,000);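 active means activation above the mean activation of all test compounds in the run plus 3 SD, cut at about 38% in these data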
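Assay system: CHO-derived RD-HGA16 cells with stable Gα16 and human TAAR1; timing: 17-24 h seeding, 75 min 37 °C dye, 30 min RT; read-out: % activation from peak over basal fluorescence ratio, DMSO-to-PEA scaled; measured by: kinetic Fluo-8 calcium fluorescence; benchmarks: low control DMSO, high control PEA (EC100); doses: 3 µM single concentration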
CHO parental Ca = counter-screen for OX1R antagonists: effect in parental CHO cells. actives 0.63% (n = 330,000). parental CHO-K1, ATP-induced calcium, Fluo-8 fluorescence. inhibition, % at 5.6 µM. AID 463079;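 active means inhibition above that plate's mean sample inhibition plus 3 SD, cut at about 26% in these data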;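 further: 0% = ATP-challenged DMSO wells and 100% = DMSO wells without ATP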
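Assay system: parental CHO cells; Read-out basis: percent inhibition of ATP-evoked calcium rise, normalized to controls; Benchmarks: ATP and no-ATP DMSO wells; Compound dosing: single nominal dose of 5.6 µM per compound; Signal: Fluo-8 calcium dye fluorescence; Also added: ATP as calcium-mobilizing challenge; Repeats: singlicate.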
OX1R antag-1 = blocks the human orexin 1 receptor; O43613; CHO/OX1R cells, Fluo-8 calcium fluorescence, orexin A; inhibition, % at 5 µM; actives 0.43% (n = 330,000); AID 434989;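 active means inhibition above its plate's threshold, mean inhibition of all tested compounds on the plate plus 3 SD, cut at about 37% in these data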;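 further: 0% = orexin A challenge wells and 100% = SB-334867-A antagonist wells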
Target sequence (O43613 whole entry, looked up): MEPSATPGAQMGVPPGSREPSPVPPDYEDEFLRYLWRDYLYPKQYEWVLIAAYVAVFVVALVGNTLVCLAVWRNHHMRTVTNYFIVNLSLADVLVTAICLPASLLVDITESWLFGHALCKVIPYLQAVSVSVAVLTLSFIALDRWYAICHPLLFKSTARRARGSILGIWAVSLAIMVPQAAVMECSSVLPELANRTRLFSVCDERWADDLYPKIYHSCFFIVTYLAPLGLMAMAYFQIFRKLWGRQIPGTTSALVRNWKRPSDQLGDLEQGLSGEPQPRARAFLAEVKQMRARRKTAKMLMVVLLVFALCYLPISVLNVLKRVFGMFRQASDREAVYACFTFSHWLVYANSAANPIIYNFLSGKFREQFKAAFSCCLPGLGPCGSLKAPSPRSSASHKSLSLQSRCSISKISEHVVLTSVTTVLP
TAAR1 antag = antagonists of human TAAR1; Q96RJ0; CHO RD-HGA16 TAAR1, Fluo-8 calcium fluorescence, antagonist; inhibition, % at 3 µM; actives 1.5% (n = 360,000); AID 624466;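 active means inhibition above a per-plate cutoff, the mean inhibition of test compounds on that plate plus 3 SD, cut at about 49% in these data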;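 further: 0% = DMSO plus EC80 beta-PEA response and 100% = DMSO alone without agonist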
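Test system: hTAAR1-expressing CHO RD-HGA16 cells, Gα16-coupled; Probe or stimulus: EC80 β-phenethylamine stimulus; Compound dosing: single nominal final test compound concentration of 3 µM; Timing: 140 s kinetic read after compound, 140 s after agonist; Signal: Fluo-8 calcium-sensitive fluorescence; Measure: % inhibition of agonist calcium response; Controls: DMSO and EC80 PEA controls.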
OX1R antag-2 = OX1R (human) antagonism; OX1R-expressing cells, FRET antagonist read-out; inhibition, % at 6.6 µM; actives 1.8% (n = 330,000); in the data active means inhibition mostly above about 38%, no sharp cut-off; inactive means mostly below about 40%;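 further: 0% = agonist challenge alone and 100% = reference antagonist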
Numbers without * were called inactive; / = no result shown.

SMILES | GPR7 antagonist | TAAR1 ag | CHO parental Ca | OX1R antag-1 | TAAR1 antag | OX1R antag-2
CCN(CC)C(=O)c1oc2ccc(S(=O)(=O)N3CCCCCC3)cc2c1C | 1 | 6 | -19 | -3 | -12 | 19
COCCn1c(C)cc(C(=O)CN2C(=O)NC3(CCCCCC3)C2=O)c1C | / | 10 | -2 | -11 | 6 | 30*
O=c1[nH]nc(SCc2nnc(-c3cccc(Cl)c3)o2)n1C1CCCCC1 | -10 | 5 | -40 | -20 | -9 | 4
Cc1cccc(OCC(=O)Nc2nc3ccc([N+](=O)[O-])cc3s2)c1 | 7 | 5 | -8 | 27 | 13 | 41*
CCN(CC)S(=O)(=O)c1cc(NC(=O)C2CCN(c3ncnc4sc(C)c(C)c34)CC2)ccc1Cl | / | 5 | 7 | 14 | 65* | 23
COc1ccccc1C(=O)Oc1ccc(C(C)(C)C)cc1 | -5 | 12 | 41* | -10 | 39 | 3
N#CC(Cc1cccs1)c1nc2ccccc2[nH]1 (stereo not given) | / | 1 | / | / | -3 | /
CC(C)(C)c1ccc(CN(Cc2ccco2)Cc2nnnn2C2CCCC2)cc1 | 6 | 2 | 48* | -22 | 29 | 12
CC(=O)Nc1cccc(NC(=O)COC(=O)CO/N=C(\C)c2ccc3c(c2)OCO3)c1 | 12 | 3 | -8 | 22 | 12 | 74*
Cn1cnc2ccc([N+](=O)[O-])cc2c1=O | -1 | 1 | -7 | -13 | 9 | 75*
O=Cc1cnc(N2CCN(c3ccccc3)CC2)s1 | -8 | 7 | -12 | -8 | 15 | 6
O=C(O)CC1S/C(=N\N=C2\C(=O)Nc3ccccc32)N(c2ccc(O)cc2)C1=O (stereo not given) | -4 | 0 | -13 | -23 | -5 | 21
COc1ccccc1C=NNC(=O)NN=Cc1ccccc1OC | / | -1 | / | / | -3 | /
O=C(CNc1ccc2ccccc2c1)N/N=C/c1ccc([N+](=O)[O-])o1 | -4 | 2 | 41* | 24 | 23 | 46*
C=CCCC1CN(Cc2ccc(OC)cc2)S(=O)(=O)c2c(cccc2N(C)S(=O)(=O)c2ccc(C)cc2)O1 (stereo not given) | / | -1 | / | / | -3 | /
Cc1c(C(=O)Nc2ccncc2)sc2nc(-c3ccccc3)cn12 | -2 | 13 | 13 | -6 | 58* | 37*
Cc1ccc(Nc2nc(CSc3nnc(-c4cccnc4)n3-c3ccccc3C)cs2)cc1 | 1 | -2 | -38 | -6 | -45 | 67*
COc1ccccc1CC(=O)O/N=C(\N)c1ccccn1 | -8 | 1 | 11 | -7 | 7 | 8
CCCCCCCCCC[n+]1cccc2c3ccccc3ccc21 | 70* | 11 | / | / | 3 | /
Cc1ccc(-c2cc(C(=O)N3CCN(c4ncccn4)CC3)c3ccccc3n2)cc1 | -12 | 16 | -33 | -35 | 50* | 13
CCOC(=O)Cn1c(=O)oc2cc(S(=O)(=O)NC3CCCc4ccccc43)ccc21 (stereo not given) | 28* | 2 | 14 | -8 | 19 | 8
COc1ccc(/C=C2/SC(=O)N(CCC(=O)Nc3ccc(C)cc3)C2=O)cc1OC | -6 | -2 | -12 | -2 | -14 | 8
Cc1ccc(-n2c3nc(=O)n(C)c(=O)c-3cc3ccccc32)cc1 | -4 | -1 | -18 | -10 | -22 | 50*
CN(C)S(=O)(=O)N1CCc2ccc(NC(=O)c3ccccc3Cl)cc2C1 | -17 | 3 | 2 | -14 | 2 | 16
Cc1cc(NC(=O)COC(=O)c2ccco2)no1 | 1 | 1 | -11 | -13 | -10 | 12
SMILES | GPR7 antagonist | TAAR1 ag | CHO parental Ca | OX1R antag-1 | TAAR1 antag | OX1R antag-2
COCCN(CCOC)C(=O)[C@@H](Cc1ccccc1)NC(=O)[C@H]1O[C@@H](n2ccc(N)nc2=O)[C@H](O)[C@@H]1O | / | 0 | / | / | -16 | /
Cc1cc(/C=N/NC(=O)C(=O)NCc2ccccn2)c(C)n1-c1ccccc1 | 6 | -3 | -16 | -20 | 1 | 21
Cc1cc2nsnc2c(S(=O)(=O)N2CCN(C)CC2)c1C | 7 | -2 | -3 | -5 | -5 | 42*
N#Cc1ccccc1Sc1ccccc1C(=O)Nc1ccc(Br)cc1 | -2 | 3 | 17 | 0 | 31 | 28
CCN(C1CCCCC1)S(=O)(=O)c1ccc(S(=O)(=O)NCCc2ccncc2)cc1 | -2 | 10 | -17 | -26 | 22 | 16
CCc1ccc(S(=O)(=O)NCc2csc(-c3ccccc3)n2)s1 | 0 | 2 | -14 | -22 | 7 | 26
CCOC(=O)c1cn(CC(=O)Nc2cccc(F)c2)nn1 | 11 | 4 | 5 | -4 | -4 | -4
Cc1ccc(S(=O)(=O)N2CCCc3nc(C)c(C)cc32)cc1 | / | -1 | / | / | -19 | /
COC(=O)c1cc2c(c3c4cc(OC)ccc4n(S(=O)(=O)c4ccc(C)cc4)c13)C(=O)N(C)C2 | / | 0 | / | / | -19 | /
O=[N+]([O-])c1ccc(NCCCNS(=O)(=O)c2ccc(Cl)cc2)c(Cl)c1 | 54* | 2 | 7 | -1 | -8 | 16
CCOC(=O)c1ccc(-n2cccc2/C=C2\NC(=O)NC2=O)cc1 | / | 16 | -18 | -5 | 51* | 12
C[C@H]1CN(C(=O)OC(C)(C)C)CCN1c1ccc(N2CC[C@H](O)C2)c(C#N)c1 | / | 8 | / | / | -3 | /
Cc1cc(NC(=O)C2CC(=O)OC2c2ccccc2)no1 (stereo not given) | -12 | 20 | -4 | -5 | 0 | 2
COc1ccc(C(C(=O)NC2CCCC2)N(CC2CCCO2)C(=O)Cc2cccs2)cc1OC (stereo not given) | 18 | -1 | -22 | -33 | 8 | 12
COc1ccc(CN2C(=O)[C@@H]3Cc4c([nH]c5ccccc45)C(C)(C)N3C2=O)cc1 | / | 5 | -3 | -13 | 30 | 6
COC(=O)[C@]12C[C@H](CC(=O)NCCCN3CCCC3=O)C(=O)N(CCC3=CCCCC3)C1=C[C@H](COCc1ccccc1)O[C@@H]2C | / | -1 | / | / | -31 | /
O=C(CNS(=O)(=O)c1c(Cl)cccc1Cl)OCc1csc(-c2ccccc2)n1 | -2 | 9 | -1 | 14 | 22 | 33
O=C(NCc1cccnc1)/C(=C\c1ccc(-c2ccc(Cl)c(Cl)c2)o1)S(=O)(=O)c1ccccc1 | 31* | 10 | 1 | -13 | 28 | 25
CCOc1ncccc1C(=O)Nc1cccc(-c2nc3cccnc3s2)c1 | -11 | 7 | -18 | 8 | 47 | 68*
CCN(CC)CCCNc1nc2ccccc2c2[nH]c3ccc(OC)cc3c12 | / | 2 | / | / | -14 | /
Cc1cc(C(=O)COC(=O)c2ccc(N)c([N+](=O)[O-])c2)c(C)n1-c1ccc2c(c1)OCO2 | -3 | 0 | 24 | 4 | 32 | 47*
CSc1ccc(CN2CCC2(C)C(=O)Nc2cccc(Oc3ccccc3)c2)cc1 (stereo not given) | / | 2 | / | / | -40 | /
Cn1sccc1=O | / | 5 | 1 | -3 | -12 | 6
Cc1ccc2cccc(OCC(=O)N3CC(C)CC(C)C3)c2n1 (stereo not given) | 17* | 10 | -10 | -24 | 5 | 16
O=C(C(=O)N1CCC(CNS(=O)(=O)c2ccc(OC(F)(F)F)cc2)CC1)c1cc2ccccc2o1 | / | -1 | / | / | 6 | /
COc1ccc(CNC(=O)c2[nH]c(C)c(C(C)=O)c2C)cc1 | -7 | -1 | -7 | -24 | 12 | 8

Compound activity (PubChem BioAssay)
